For 14 compounds, IC50, Activity and inhibition in vivo results are on record in ChEMBL document CHEMBL1146009, “Synthesis and cytotoxic activity of polyamine analogues of camptothecin” (J Med Chem, 2006).

pIC50: −log10 of the molar value.

For series [1], the system named is NCI-H460. Description: Inhibition of human H460 cell growth. The class given is functional, cell-based. In short, it runs like this: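 H460 cells grown in RPMI-1640 with 10% FCS, seeded in duplicate in log phase. Drug from DMSO stock added 24 h after seeding for 1 h exposure. Cells counted 72 h later by Coulter counter. IC50 is the concentration giving 50% growth decrease versus untreated control; mean ± SD of at least three experiments.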

In series [2] the target is T1, DNA topoisomerase 1 (Homo sapiens) (UniProt P11387).
T1 sequence (whole entry): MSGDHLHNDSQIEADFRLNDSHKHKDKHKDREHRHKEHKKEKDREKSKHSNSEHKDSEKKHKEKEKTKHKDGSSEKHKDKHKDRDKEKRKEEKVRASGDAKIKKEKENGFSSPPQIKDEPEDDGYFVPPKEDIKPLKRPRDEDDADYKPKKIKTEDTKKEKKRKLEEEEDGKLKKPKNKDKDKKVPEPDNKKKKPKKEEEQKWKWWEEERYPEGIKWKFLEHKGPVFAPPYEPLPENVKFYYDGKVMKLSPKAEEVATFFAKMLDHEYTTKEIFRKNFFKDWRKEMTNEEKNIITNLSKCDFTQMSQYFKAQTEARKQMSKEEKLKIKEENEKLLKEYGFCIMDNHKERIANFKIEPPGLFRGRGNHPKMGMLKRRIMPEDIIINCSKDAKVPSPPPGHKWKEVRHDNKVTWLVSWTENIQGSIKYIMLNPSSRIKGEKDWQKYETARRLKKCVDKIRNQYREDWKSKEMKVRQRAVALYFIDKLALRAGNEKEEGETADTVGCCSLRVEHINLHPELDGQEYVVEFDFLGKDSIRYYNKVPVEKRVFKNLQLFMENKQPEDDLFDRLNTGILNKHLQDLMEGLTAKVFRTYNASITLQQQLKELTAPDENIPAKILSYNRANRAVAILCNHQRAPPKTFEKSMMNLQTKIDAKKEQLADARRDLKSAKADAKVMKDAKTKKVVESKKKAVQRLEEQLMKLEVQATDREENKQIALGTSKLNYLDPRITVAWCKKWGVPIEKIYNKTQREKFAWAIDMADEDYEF
Description: Activity against human Top1-mediated DNA cleavage after 10 mins. The class given is functional. The method in brief:
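Purified full-length human recombinant top1 from GST-tagged yeast expression (640 ng per reaction), 3′-end-labelled 751-bp SV40 DNA fragment, pH 7.6 Tris buffer with 150 mM KCl, 5 mM MgCl2. 30 min at 37 °C, then 0.6 M NaCl added to reverse cleavage. Cleavage bands on denaturing gel quantified by phosphorimaging as cleaved/uncleaved radioactivity ratio, relative to 30 min level (100%).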

Series [3] deals with Mus musculus. Description: Toxicity in nude athymic mouse at 1 mg/kg, iv. Details: dose 1 mg/kg, route intravenous. The note with it: in vivo. The class given is organism-based.
Series [4] has as its system Mus musculus. Put plainly: Toxicity in nude athymic mouse at 4 mg/kg, iv. The class given is organism-based. Details: dose 4 mg/kg, route intravenous. The note with it: in vivo.
The subject of series [5] is MKN-28. Put plainly: Antitumor activity against human MKN28 cell line xenografted in nude athymic mouse at 4 mg/kg, po measured as log10 of cell kill to reach 1000 mm3 tumor volume. The class given is functional.
For series [6], the system named is MKN-28. Description: Antitumor activity against human MKN28 cell line xenografted in nude athymic mouse at 1 mg/kg, po measured as log10 of cell kill to reach 1000 mm3 tumor volume. Format: functional. Background: In xenograft studies the graft and the host belong to different species.
In series [7] the test system is Mus musculus. Description: Toxicity in nude athymic mouse at 2 mg/kg, po. The class given is organism-based. The note with it: in vivo. Details: dose 2 mg/kg, route oral.
For series [8], the system named is MKN-28. Description: Antitumor activity against human MKN28 cell line xenografted in nude athymic mouse at 2 mg/kg, po measured as tumor volume inhibition relative to control. The class given is functional. The method in brief: (§1)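 Tumour fragments implanted on both flanks of nude athymic mice at day 0. Dosing iv or po started when tumours were just palpable (day 3-4). Tumour volume inhibition (%) is treated over control, 20 days after last treatment.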

The test system of series [9] is MKN-28. Description: Antitumor activity against human MKN28 cell line xenografted in nude athymic mouse at 4 mg/kg, po measured as body weight loss. The class given is functional.
The test system of series [10] is MKN-28. Description: Antitumor activity against human MKN28 cell line xenografted in nude athymic mouse at 1 mg/kg, po measured as tumor volume inhibition relative to control. The class given is functional. In short, it runs like this:
as §1

Series [11] deals with MKN-28. Description: Antitumor activity against human MKN28 cell line xenografted in nude athymic mouse at 4 mg/kg, po measured as tumor volume inhibition relative to control. The class given is functional. In short, it runs like this:
as §1

Series [12] has as its system MKN-28. Description: Antitumor activity against human MKN28 cell line xenografted in nude athymic mouse at 2 mg/kg, po measured as log10 of cell kill to reach 1000 mm3 tumor volume. The class given is functional.
Series [13] relates to Mus musculus. Description: Toxicity in nude athymic mouse at 1 mg/kg, po. The class given is organism-based. The arrangement: dose 1 mg/kg, route oral. The note with it: in vivo.
In series [14] the test system is MKN-28. Put plainly: Antitumor activity against human MKN28 cell line xenografted in nude athymic mouse at 2 mg/kg, po measured as body weight loss. Format: functional.
The subject of series [15] is MKN-28. Put plainly: Antitumor activity against human MKN28 cell line xenografted in nude athymic mouse at 1 mg/kg, po measured as body weight loss. The class given is functional.
Series [16] concerns Mus musculus. Description: Toxicity in nude athymic mouse at 4 mg/kg, po. Format: organism-based. Details: dose 4 mg/kg, route oral. The note with it: in vivo.
In series [17] the test system is Mus musculus. Put plainly: Toxicity in nude athymic mouse at 5 mg/kg, po. The note with it: in vivo. The class given is organism-based. Details: dose 5 mg/kg, route oral. In short, it runs like this:
(§2)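 Nude athymic mice bearing MKN-28 human gastric carcinoma xenografts, from tumor fragments inoculated on both flanks at day 0. Oral treatment started when tumors were just palpable (day 3-4). Body weight loss (%) and toxicity were recorded per dose group, with toxicity given as a count over 4 mice.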

In series [18] the test system is MKN-28. Put plainly: Antitumor activity against human MKN28 cell line xenografted in nude athymic mouse at 15 mg/kg, po measured as body weight loss. The class given is functional. In short, it runs like this: as §2
In series [19] the test system is MKN-28. Put plainly: Antitumor activity against human MKN28 cell line xenografted in nude athymic mouse at 9 mg/kg, po measured as body weight loss. Format: functional. In short, it runs like this:
as §2

Series [20] deals with MKN-28. Description: Antitumor activity against human MKN28 cell line xenografted in nude athymic mouse at 5 mg/kg, po measured as body weight loss. The class given is functional. In short, it runs like this: as §2
In series [21] the test system is MKN-28. Put plainly: Antitumor activity against human MKN28 cell line xenografted in nude athymic mouse at 15 mg/kg, po measured as log10 of cell kill to reach 1000 mm3 tumor volume. Format: functional.
The subject of series [22] is Mus musculus. Description: Toxicity in nude athymic mouse at 9 mg/kg, po. Format: organism-based. Details: dose 9 mg/kg, route oral. The settings on record: in vivo. The method in brief: as §2
The test system of series [23] is MKN-28. Description: Antitumor activity against human MKN28 cell line xenografted in nude athymic mouse at 5 mg/kg, po measured as tumor volume inhibition relative to control. The class given is functional. In short, it runs like this: (§3)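 MKN-28 human gastric carcinoma tumor fragments inoculated on both flanks of nude athymic mice at day 0. Oral dosing began when tumors were just palpable (day 3-4). Read-out was tumor volume inhibition (%) of treated over control animals, 20 days after the last treatment. Groups of 4 mice.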

Series [24] relates to MKN-28. Put plainly: Antitumor activity against human MKN28 cell line xenografted in nude athymic mouse at 15 mg/kg, po measured as tumor volume inhibition relative to control. The class given is functional. In short, it runs like this:
as §3

Series [25] concerns MKN-28. Description: Antitumor activity against human MKN28 cell line xenografted in nude athymic mouse at 9 mg/kg, po measured as log10 of cell kill to reach 1000 mm3 tumor volume. Format: functional.
Series [26] relates to Mus musculus. Put plainly: Toxicity in nude athymic mouse at 15 mg/kg, po. Format: organism-based. Details: dose 15 mg/kg, route oral. The note with it: in vivo. The method in brief:
as §2

Series [27] has as its system MKN-28. Put plainly: Antitumor activity against human MKN28 cell line xenografted in nude athymic mouse at 5 mg/kg, po measured as log10 of cell kill to reach 1000 mm3 tumor volume. Format: functional.
For series [28], the system named is MKN-28. Description: Antitumor activity against human MKN28 cell line xenografted in nude athymic mouse at 9 mg/kg, po measured as tumor volume inhibition relative to control. Format: functional. The method in brief:
as §3

By pIC50 is commonly meant the negative decadic logarithm of the IC50, by convention in mol/L. Lower therefore signals a high IC50. With `CC[C@@]1(O)C(=O)OCc2c1cc1n(c2=O)Cc2c-1nc1ccccc1c2/C=N\OCCCN`, the pIC50 in series [1] is 5.75.
In series [1], `CC[C@@]1(O)C(=O)OCc2c1cc1n(c2=O)Cc2c-1nc1ccccc1c2/C=N\OCCCNC(=O)OC(C)(C)C` showed a pIC50 of 6.52.
The compound `CC[C@@]1(O)C(=O)OCc2c1cc1n(c2=O)Cc2c-1nc1ccccc1c2CN(CCCN(CCCCN(CCCNC(=O)OC(C)(C)C)C(=O)OC(C)(C)C)C(=O)OC(C)(C)C)C(=O)OC(C)(C)C` had a pIC50 in series [1] of 5.49.
Regarding `CC[C@@]1(O)C(=O)OCc2c1cc1n(c2=O)Cc2c-1nc1ccccc1c2/C=N\OCCNCCCCN`, in series [1], the pIC50 is 5.94. The Activity in [2] was determined as 60%.
On to `CC[C@@]1(O)C(=O)OCc2c1cc1n(c2=O)Cc2c-1nc1ccccc1c2CNCCCN(CCCCN(CCCNC(=O)OC(C)(C)C)C(=O)OC(C)(C)C)C(=O)OC(C)(C)C`, for which the pIC50 in series [1] was 5.85.
On the same count and under the same terms, for `CCc1c2c(nc3ccc(O)cc13)-c1cc3c(c(=O)n1C2)COC(=O)[C@]3(O)CC` [7-ETHYL-10-HYDROXYCAMPTOTHECIN] the value was 7.10.
Consider `CC[C@@]1(O)C(=O)OCc2c1cc1n(c2=O)Cc2c-1nc1ccccc1c2/C=N/CCCN(CCCCNC(=O)OC(C)(C)C)C(=O)OC(C)(C)C`, for which, in series [1], the pIC50 was 7.82. The Activity entry in series [3] and in series [4] was “Non-toxic” in each case.
Take `CC[C@@]1(O)C(=O)OCc2c1cc1n(c2=O)Cc2c-1nc1ccccc1c2/C=N\OCCNC(=O)OC(C)(C)C`: the pIC50 in series [1] was 7.08.
Take `CC[C@@]1(O)C(=O)OCc2c1cc1n(c2=O)Cc2c-1nc1ccccc1c2/C=N\OCCNCCCCNCCCN`: in series [1], the pIC50 is 5.97. Besides, the Activity in series [2] amounted to 60%.
The compound `CC[C@@]1(O)C(=O)OCc2c1cc1n(c2=O)Cc2c-1nc1ccccc1c2CNCCCNCCCCNCCCN` had a pIC50 in series [1] of 5.84. This compound also had an Activity in series [2] of 60%.
In general, inhibition in vivo refers to how much of the control response was suppressed. A low value points to a response near the control. In the case of `CC[C@@]1(O)C(=O)OCc2c1cc1n(c2=O)Cc2c-1nc1ccccc1c2/C=N/CCCN(CCCCN(CCCNC(=O)OC(C)(C)C)C(=O)OC(C)(C)C)C(=O)OC(C)(C)C`, the Activity was 1 in series [5]; 0.1 in series [6]; “Non-toxic” in series [7]; 7% in series [9]; 0.5 in [12]; “Non-toxic” in [13]. Besides, the Activity was 1% in series [14], 5% in series [15] and “Non-toxic” in [16]. In series [8], this compound came in with an inhibition in vivo at 2 mg/kg of 62%. The inhibition in vivo at 1 mg/kg in [10] worked out at 28%. For the same compound, the inhibition in vivo at 4 mg/kg in series [11] is 72%. Moreover, the pIC50 in series [1] was 7.54.
Turning to `CC[C@@]1(O)C(=O)OCc2c1cc1n(c2=O)Cc2cc3c(CN(C)C)c(O)ccc3nc2-1` [TOPOTECAN], the Activity entry in [17] was “Non-toxic”; in series [18], 8%; in series [19], 0%; in [20] it was 0%; in series [21], 2.1; in [22], “Non-toxic”. Also, the figures for the Activity in series [25], in series [26] and in series [27] were 1.7, “Non-toxic” and 1.3, respectively. Moreover, in [23], 5 mg/kg produced 80% inhibition in vivo. The same compound gave an inhibition in vivo at 15 mg/kg in series [24] of 98%. The inhibition in vivo at 9 mg/kg in series [28] was 91%.
Take `CC[C@@]1(O)C(=O)OCc2c1cc1n(c2=O)Cc2c-1nc1ccccc1c2/C=N\OCCN(CCCCNC(=O)OC(C)(C)C)C(=O)OC(C)(C)C`: in series [1], the pIC50 was 5.94.
In the case of `CC[C@@]1(O)C(=O)OCc2c1cc1n(c2=O)Cc2c-1nc1ccccc1c2/C=N\OCCN(CCCCN(CCCNC(=O)OC(C)(C)C)C(=O)OC(C)(C)C)C(=O)OC(C)(C)C`, the pIC50 in [1] is 5.97.
